Activity calls are given as the source filed them.
Legend:
[1] = system: Rattus norvegicus; assay: Antinociceptive activity in Sprague-Dawley rat at 5 mg/kg, ip after 30 mins by tail flick test; assay type: functional; conditions: for MPE: route intraperitoneal
Outline: (§1)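 Male Sprague-Dawley rats, housed singly at 21 °C on a 12 h light-dark cycle, tested in the light phase. Drug given ip in saline (100-500 µL). Tail flick: radiant heat from a 300 W bulb focused on the tail tip, withdrawal latency recorded. Pre-drug responders above 75% of cut-off excluded. Testing was blinded. Results are %MPE at 15 and 30 min and duration (h), mean of 12 animals, Mann-Whitney U-test.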

[2] = system: Rattus norvegicus; assay: Antinociceptive activity in Sprague-Dawley rat at 1 mg/kg, ip administered once daily for 9 days measured daily after 30 mins by tail flick test; assay type: functional; conditions: route intraperitoneal
Outline: (§2)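 Separate groups of male Sprague-Dawley rats (250-300 g) dosed ip once daily for 9 consecutive days. Tail flick latency (radiant heat to tail tip) measured daily 30 min after each injection. Response expressed as %MPE.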

[3] = system: Rattus norvegicus; assay: Antinociceptive activity in Sprague-Dawley rat assessed as duration of antinociception at 0.01 mg/kg, ip by tail flick test; assay type: functional; conditions: route intraperitoneal; outline: as §1
[4] = molecular target: Mu-type opioid receptor (Rattus norvegicus) (UniProt P33535); conditions: HEK293
Chain of Mu-type opioid receptor (Rattus norvegicus) (P33535 whole entry): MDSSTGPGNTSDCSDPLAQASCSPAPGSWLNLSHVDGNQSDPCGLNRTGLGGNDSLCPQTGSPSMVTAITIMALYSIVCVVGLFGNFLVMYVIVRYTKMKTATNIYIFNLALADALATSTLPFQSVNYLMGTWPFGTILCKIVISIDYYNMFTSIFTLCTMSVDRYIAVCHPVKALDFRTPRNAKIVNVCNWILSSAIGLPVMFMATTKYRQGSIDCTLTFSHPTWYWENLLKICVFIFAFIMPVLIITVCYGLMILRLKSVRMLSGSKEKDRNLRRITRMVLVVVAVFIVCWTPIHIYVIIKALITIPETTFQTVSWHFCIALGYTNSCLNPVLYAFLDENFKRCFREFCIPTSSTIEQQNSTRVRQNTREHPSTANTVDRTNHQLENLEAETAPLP

[5] = system: Rattus norvegicus; assay: Antinociceptive activity in Sprague-Dawley rat at 0.2 mg/kg, ip after 30 mins by tail flick test; assay type: functional; conditions: route intraperitoneal; outline: as §1
[6] = system: Rattus norvegicus; assay: Antinociceptive activity in Sprague-Dawley rat at 0.05 mg/kg, ip administered once daily for 9 days measured daily after 30 mins by tail flick test; assay type: functional; conditions: route intraperitoneal; outline: as §2
[7] = system: Rattus norvegicus; assay: Antinociceptive activity in Sprague-Dawley rat at 0.05 mg/kg, ip after 15 mins by tail flick test; assay type: functional; conditions: route intraperitoneal; outline: as §1
[8] = system: Rattus norvegicus; assay: Antinociceptive activity in Sprague-Dawley rat at 0.1 mg/kg, ip after 15 mins by tail flick test; assay type: functional; conditions: route intraperitoneal; outline: as §1
[9] = system: Rattus norvegicus; assay: Antinociceptive activity in Sprague-Dawley rat at 0.1 mg/kg, ip after 30 mins by tail flick test; assay type: functional; conditions: route intraperitoneal; outline: as §1
[10] = system: Rattus norvegicus; assay: Antinociceptive activity in Sprague-Dawley rat at 0.1 mg/kg, ip administered once daily for 9 days measured daily after 30 mins by tail flick test; assay type: functional; conditions: route intraperitoneal; outline: as §2
[11] = system: Rattus norvegicus; assay: Antinociceptive activity in Sprague-Dawley rat at 0.01 to 5 mg/kg, ip by tail flick test in presence of naloxone; assay type: functional, organism-based
Outline: (§3)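 Antinociception in male Sprague-Dawley rats given drug ip in saline and measured by tail flick or paw pressure. Reversal tested with naloxone, stated as 5 mg/kg ip in the table footnote and as 0.1 mg/kg in the text.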

[12] = system: Rattus norvegicus; assay: Toxicity in Sprague-Dawley rat assessed as depression of mean arterial blood pressure at 1 mg/kg, iv administered for 60 secs measured for 30 mins; assay type: organism-based; parameters: dose 1 mg/kg, route intravenous; conditions: in vivo, 0.5 h
Outline: (§4)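 Male Sprague-Dawley rats (250-300 g) under urethane anaesthesia (1.25 g/kg ip), kept at 37 °C, tracheotomised, with carotid and jugular cannulae. After ≥1 h stabilisation and a saline infusion, drug was given iv in saline over 60 ± 20 s. MAP, SAP, DAP and HR recorded for 30 min as % change from time zero. Student's t test and Newman-Keuls.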

[13] = system: Rattus norvegicus; assay: Antinociceptive activity in Sprague-Dawley rat assessed as duration of antinociception at 0.05 mg/kg, ip by tail flick test; assay type: functional; conditions: route intraperitoneal; outline: as §1
[14] = system: Rattus norvegicus; assay: Antinociceptive activity in Sprague-Dawley rat at 5 mg/kg, ip after 15 mins by tail flick test; assay type: functional; conditions: route intraperitoneal; outline: as §1
[15] = system: Rattus norvegicus; assay: Antinociceptive activity in Sprague-Dawley rat at 1 mg/kg, ip after 30 mins by tail flick test; assay type: functional; conditions: for MPE: route intraperitoneal; outline: as §1
[16] = system: Rattus norvegicus; assay: Antinociceptive activity in Sprague-Dawley rat at 0.5 mg/kg, ip after 15 mins by tail flick test; assay type: functional; conditions: route intraperitoneal; outline: as §1
[17] = system: Rattus norvegicus; assay: Antinociceptive activity in Sprague-Dawley rat at 5 mg/kg, ip administered once daily for 9 days measured daily after 30 mins by tail flick test; assay type: functional; conditions: route intraperitoneal; outline: as §2
[18] = system: Rattus norvegicus; assay: Antinociceptive activity in Sprague-Dawley rat assessed as duration of antinociception at 0.02 mg/kg, ip by tail flick test; assay type: functional; conditions: route intraperitoneal; outline: as §1
[19] = system: Rattus norvegicus; assay: Antinociceptive activity in Sprague-Dawley rat assessed as effect on mechanical nociceptive threshold at 1 to 5 mg/kg, ip after 30 mins by paw pressure test; assay type: functional, organism-based
Outline: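 Male Sprague-Dawley rats, drug given ip in saline. Paw pressure test run before tail flick in each animal. Operator blinded to treatment. Rats with pre-drug responses above 75% of cut-off excluded. Read-out taken 30 min post-injection. Statistics by Mann-Whitney U-test.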

[20] = system: Rattus norvegicus; assay: Antinociceptive activity in Sprague-Dawley rat at 0.02 mg/kg, ip after 15 mins by tail flick test; assay type: functional; conditions: route intraperitoneal; outline: as §1
[21] = system: Rattus norvegicus; assay: Antinociceptive activity in Sprague-Dawley rat assessed as duration of antinociception at 1 mg/kg, ip by tail flick test; assay type: functional; conditions: route intraperitoneal; outline: as §1
[22] = system: Rattus norvegicus; assay: Toxicity in Sprague-Dawley rat assessed as depression of heart rate at 1 mg/kg, iv administered for 60 secs measured for 30 mins; assay type: organism-based; parameters: dose 1 mg/kg, route intravenous; conditions: in vivo, 0.5 h; outline: as §4
[23] = system: Rattus norvegicus; assay: Antinociceptive activity in Sprague-Dawley rat at 0.5 mg/kg, ip after 30 mins by tail flick test; assay type: functional; conditions: route intraperitoneal; outline: as §1
[24] = system: Rattus norvegicus; assay: Antinociceptive activity in Sprague-Dawley rat at 1 mg/kg, ip after 15 mins by tail flick test; assay type: functional; conditions: route intraperitoneal; outline: as §1
[25] = system: Rattus norvegicus; assay: Antinociceptive activity in Sprague-Dawley rat at 0.02 mg/kg, ip after 30 mins by tail flick test; assay type: functional; conditions: route intraperitoneal; outline: as §1
[26] = system: Rattus norvegicus; assay: Antinociceptive activity in Sprague-Dawley rat assessed as duration of antinociception at 0.5 mg/kg, ip by tail flick test; assay type: functional; conditions: route intraperitoneal; outline: as §1
[27] = system: Rattus norvegicus; assay: Antinociceptive activity in ip dosed Sprague-Dawley rat at after 30 mins by tail flick test; assay type: functional, organism-based; outline: as §1
[28] = system: Rattus norvegicus; assay: Antinociceptive activity in Sprague-Dawley rat at 0.01 mg/kg, ip after 30 mins by tail flick test; assay type: functional; conditions: route intraperitoneal; outline: as §1
[29] = system: Rattus norvegicus; assay: Antinociceptive activity in Sprague-Dawley rat assessed as duration of antinociception at 0.2 mg/kg, ip by tail flick test; assay type: functional; conditions: route intraperitoneal; outline: as §1
[30] = system: Rattus norvegicus; assay: Antinociceptive activity in Sprague-Dawley rat assessed as effect on mechanical nociceptive threshold at 1 to 5 mg/kg, ip by paw pressure test in presence of naloxone; assay type: functional, organism-based; outline: as §3
[31] = system: Rattus norvegicus; assay: Antinociceptive activity in Sprague-Dawley rat at 0.05 mg/kg, ip after 30 mins by tail flick test; assay type: functional; conditions: route intraperitoneal; outline: as §1
[32] = system: Rattus norvegicus; assay: Antinociceptive activity in Sprague-Dawley rat at 0.2 mg/kg, ip after 15 mins by tail flick test; assay type: functional; conditions: route intraperitoneal; outline: as §1
[33] = system: Rattus norvegicus; assay: Antinociceptive activity in Sprague-Dawley rat assessed as duration of antinociception at 5 mg/kg, ip by tail flick test; assay type: functional; conditions: route intraperitoneal; outline: as §1
[34] = system: Rattus norvegicus; assay: Antinociceptive activity in Sprague-Dawley rat assessed as duration of antinociception at 0.1 mg/kg, ip by tail flick test; assay type: functional; conditions: route intraperitoneal; outline: as §1
[35] = organism: Rattus norvegicus; assay: Toxicity in Sprague-Dawley rat assessed as body weight loss; assay type: organism-based; conditions: in vivo
[36] = system: Rattus norvegicus; assay: Toxicity in Sprague-Dawley rat assessed as depression of mean arterial blood pressure at 5 mg/kg, iv administered for 60 secs measured for 30 mins; assay type: organism-based; parameters: dose 5 mg/kg, route intravenous; conditions: in vivo, 0.5 h; outline: as §4
[37] = system: Rattus norvegicus; assay: Toxicity in Sprague-Dawley rat assessed as depression of heart rate at 5 mg/kg, iv administered for 60 secs measured for 30 mins; assay type: organism-based; parameters: dose 5 mg/kg, route intravenous; conditions: in vivo, 0.5 h; outline: as §4

`CN1CC[C@]23c4c5ccc(O)c4O[C@H]2[C@@H](O[C@H]2O[C@H](CO)[C@@H](O)[C@H](O)[C@@H]2O)C=C[C@H]3[C@H]1C5` was tested, and the MPE [1] was 100%, the MPE [2] was 100% and the Time [3] was 2 h. The KiH [4] was 1.7 nM, the KiL [4] was 55 nM and the MPE [5] was 100%. For the same compound, the MPE [6] was 55%, the MPE [7] was 56% and the MPE [8] was 50%. For the same compound, the MPE [9] was 100%, the Activity [10] was 100% and the Activity [11] was “inactive”. The Activity [12] was “Non-toxic”, the Time [13] was 5 h and the MPE [14] was 83%. It also gave an MPE [15] of 100%, an MPE [16] of 54% and an MPE [17] of 100%. For the same compound, the Time [18] was 3.5 h, the Activity [19] was “Active” and the MPE [20] was 19%. The Time [21] was 5 h, the Activity [22] was “Non-toxic” and the MPE [23] was 100%. It also gave an MPE [24] of 56%, an MPE [25] of 51% and a Time [26] of 5 h. The IC50 [27] was 0.02 mg/kg, the MPE [28] was 22% and the Time [29] was 5 h. The Activity [30] was “inactive”, the MPE [31] was 84% and the MPE [32] was 57%. The Time [33] was 5 h, the Time [34] was 5 h and the Activity [35] was “Non-toxic”.

In the case of `CN1CC[C@]23c4c5ccc(O)c4O[C@H]2[C@@H](O[C@@H]2O[C@H](C(=O)O)[C@@H](O)[C@H](O)[C@H]2O)C=C[C@H]3[C@H]1C5`, the Activity [1] is reported as “Active”, the Activity [15] is reported as “Active” and the Activity [19] is reported as “Active”.

In the case of `CN1CC[C@]23c4c5ccc(O)c4O[C@H]2[C@@H](O)C=C[C@H]3[C@H]1C5.CN1CC[C@]23c4c5ccc(O)c4O[C@H]2[C@@H](O)C=C[C@H]3[C@H]1C5.O=S(=O)(O)O`, the MPE [1] is reported as 72%, the MPE [14] is reported as 45% and the Time [33] is reported as 2.5 h.

`CN1CC[C@]23c4c5ccc(O)c4O[C@H]2[C@@H](O)C=C[C@H]3[C@H]1C5` [MORPHINE] was tested, and the Activity [36] was “Toxic”, the Activity [12] was “Non-toxic” and the Activity [37] was “Toxic”. For the same compound, the MPE [15] was 35%.

With `CN1CC[C@]23c4c5ccc(O)c4O[C@H]2[C@@H](O)C=C[C@H]3[C@H]1C5` the KiH [4] was 2.5 nM, the KiL [4] was 113 nM and the Activity [19] was “Active”.

From ChEMBL document CHEMBL1138464, “Synthesis, conformation, and biological characterization of a sugar derivative of morphine that is a potent, long-lasting, and nontolerant antinociceptive” (J Med Chem, 2009)
